Experiment [1] has as its target T1, Metabotropic glutamate receptor 5 (Homo sapiens, UniProt P41594). The experiment in a line: Antagonist activity at mGluR5 (unknown origin) expressed in HEK293T cells assessed as inhibition of L-Glu-induced MAPK phosphorylation preincubated for 30 mins followed by agonist stimulation for 10 mins by Western blot analysis. The experiment is classed as functional, cell-based. Summed up:
(§1)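 Cells stably expressing mGluR5 alone or with D2R, seeded at 400,000 per well, serum-starved overnight at about 70% confluence. Ligand pretreatment at 1 nM-10 µM for 30 min at 37 °C, then 10 µM L-glutamate for 7-10 min. RIPA lysates run on western blot; phospho-p44/42 MAPK signal normalized to total p44/42 MAPK. Mean ± SEM of three independent experiments.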
On the technique in general: Immunoblotting shows a protein as a band on a membrane.

Experiment [2] has as its target T2, D(2) dopamine receptor (Homo sapiens, UniProt P14416). In words: Displacement of [3H]-Raclopride from recombinant human dopamine D2 receptor expressed in HEK293T cell membranes co-expressing mGluR5a (unknown origin) after 1 hr by liquid scintillation counting. The method in brief: (§2)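 Membranes (20 µg) from HEK293T cells stably expressing D2R, or D2R with mGluR5. Incubated with 2.0 nM [3H]raclopride and unlabeled ligand (0.1 nM-10 µM) for 1 h at 37 °C in 50 mM Tris-HCl pH 7.4 containing NaCl, KCl, MgCl2, CaCl2 and EDTA. Nonspecific binding defined with 1 µM haloperidol. Counted by scintillation; Ki by Cheng-Prusoff; three independent assays.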
On the technique in general: In a radioligand displacement assay an active substance lowers the binding of a labelled ligand.

The target of experiment [3] is T2, D(2) dopamine receptor. The experiment in a line: Displacement of [3H]-Raclopride from recombinant human dopamine D2 receptor expressed in HEK293T cell membranes after 1 hr by liquid scintillation counting. Summed up: as §2
Experiment [4] has as its target T2, D(2) dopamine receptor. In words: Agonist activity at human dopamine D2 receptor expressed in HEK293T cells assessed as reduction in forskolin-induced cAMP accumulation preincubated for 15 mins followed by forskolin addition by GloSensor-based assay. The experiment is classed as functional, cell-based. In general terms: cAMP levels reflect the balance of adenylyl cyclase and phosphodiesterase activity.

Experiment [5] addresses T3, D(2) dopamine receptor/Metabotropic glutamate receptor 5 (Homo sapiens, UniProt P14416+P41594). In words: Agonist activity at human dopamine D2 receptor /mGluR5a (unknown origin) expressed in HEK293T cells assessed as reduction in forskolin-induced cAMP accumulation preincubated for 15 mins followed by forskolin addition by GloSensor-based assay. The class given is functional, cell-based.

The target in experiment [6] is T1, Metabotropic glutamate receptor 5. In words: Displacement of [3H]MPEP from recombinant mGluR5a (unknown origin) expressed in HEK293T cell membranes co-expressing human dopamine D2 receptor after 1 hr by liquid scintillation counting. Summed up:
(§3)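 Membranes (20 µg) from cells stably expressing mGluR5, with or without D2R. Incubated with 3.0 nM [3H]MPEP and unlabeled ligand (0.1 nM-100 µM) in 50 mM Tris-HCl/2 mM MgCl2, pH 7.4, for 1 h at 25 °C. Nonspecific binding defined with 10 µM MPEP. Filtration and scintillation counting; Ki via Cheng-Prusoff; three independent assays in duplicate.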

The target of experiment [7] is T3, D(2) dopamine receptor/Metabotropic glutamate receptor 5. In words: Antagonist activity at human dopamine D2 receptor /mGluR5a (unknown origin) expressed in HEK293T cells assessed as inhibition of L-Glu-induced MAPK phosphorylation preincubated for 30 mins followed by agonist stimulation for 10 mins by Western blot analysis. The experiment is classed as cell-based. The method in brief: as §1

Experiment [8] deals with T1, Metabotropic glutamate receptor 5. The experiment in a line: Displacement of [3H]MPEP from recombinant mGluR5 (unknown origin) expressed in HEK293T cell membranes after 1 hr by liquid scintillation counting. Summed up:
as §3

T1 sequence (P41594 whole entry): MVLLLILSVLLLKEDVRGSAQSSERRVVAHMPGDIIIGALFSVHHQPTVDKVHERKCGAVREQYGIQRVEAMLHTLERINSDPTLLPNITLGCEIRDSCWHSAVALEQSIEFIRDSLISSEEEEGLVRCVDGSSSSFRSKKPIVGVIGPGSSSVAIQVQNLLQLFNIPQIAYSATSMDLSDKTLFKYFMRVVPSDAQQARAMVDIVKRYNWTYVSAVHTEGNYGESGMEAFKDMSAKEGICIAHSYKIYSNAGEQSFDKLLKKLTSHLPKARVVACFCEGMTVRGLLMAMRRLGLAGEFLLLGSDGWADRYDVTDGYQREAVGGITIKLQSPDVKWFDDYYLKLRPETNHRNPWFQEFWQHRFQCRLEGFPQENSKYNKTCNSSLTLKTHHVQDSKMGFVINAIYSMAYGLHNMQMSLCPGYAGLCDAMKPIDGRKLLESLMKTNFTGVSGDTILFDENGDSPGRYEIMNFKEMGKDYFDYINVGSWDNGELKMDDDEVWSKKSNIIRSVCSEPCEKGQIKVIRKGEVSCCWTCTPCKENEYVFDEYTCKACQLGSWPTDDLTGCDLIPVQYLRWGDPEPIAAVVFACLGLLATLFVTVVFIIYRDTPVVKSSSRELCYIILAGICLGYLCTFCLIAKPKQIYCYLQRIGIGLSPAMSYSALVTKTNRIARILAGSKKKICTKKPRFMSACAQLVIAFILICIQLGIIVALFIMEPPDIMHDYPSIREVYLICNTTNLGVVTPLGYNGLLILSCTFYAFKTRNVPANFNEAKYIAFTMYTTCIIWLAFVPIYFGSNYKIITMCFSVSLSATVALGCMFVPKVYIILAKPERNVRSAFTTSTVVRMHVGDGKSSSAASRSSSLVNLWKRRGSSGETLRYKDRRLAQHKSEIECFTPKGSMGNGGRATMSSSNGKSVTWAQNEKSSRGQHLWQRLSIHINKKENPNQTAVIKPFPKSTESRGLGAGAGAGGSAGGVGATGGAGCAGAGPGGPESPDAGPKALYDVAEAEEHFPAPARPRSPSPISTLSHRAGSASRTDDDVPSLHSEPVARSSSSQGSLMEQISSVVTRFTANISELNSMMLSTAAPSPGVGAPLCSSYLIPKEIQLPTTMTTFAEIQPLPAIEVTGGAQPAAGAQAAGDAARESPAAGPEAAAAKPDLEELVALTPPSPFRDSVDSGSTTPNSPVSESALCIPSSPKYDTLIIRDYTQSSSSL
T2 sequence (P14416 whole entry): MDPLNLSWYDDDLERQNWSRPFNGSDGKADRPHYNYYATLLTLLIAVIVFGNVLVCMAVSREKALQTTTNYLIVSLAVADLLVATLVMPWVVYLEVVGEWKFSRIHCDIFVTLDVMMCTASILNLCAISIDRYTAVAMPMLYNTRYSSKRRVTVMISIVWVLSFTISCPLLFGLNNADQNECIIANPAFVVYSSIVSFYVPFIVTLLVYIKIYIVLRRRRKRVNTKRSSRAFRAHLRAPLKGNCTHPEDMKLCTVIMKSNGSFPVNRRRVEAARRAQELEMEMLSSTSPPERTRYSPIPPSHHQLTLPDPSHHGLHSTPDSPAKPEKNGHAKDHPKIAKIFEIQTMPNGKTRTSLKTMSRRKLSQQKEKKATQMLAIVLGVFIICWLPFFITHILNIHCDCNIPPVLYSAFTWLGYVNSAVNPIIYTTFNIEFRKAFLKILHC
T3 sequence (P14416 whole entry): as above
T3 sequence (P41594 whole entry): as the sequence (P41594 whole entry) above

Turning to `COc1cc(CN2CCN(c3ccccc3OC)CC2)ccc1OCc1cn(CCOCCOCCOCCOCCOCCNC(=O)COc2cccc(C#Cc3csc(C)n3)c2)nn1`, in experiment [1], the half-maximal inhibitory concentration (IC50) (usually the midpoint of a concentration-inhibition curve) was found to be 0.9 µM. In addition, the Ki – broadly, a dissociation constant, usually derived from enzyme kinetics or from competition with a known ligand – on D(2) dopamine receptor [2] worked out at 0.186 µM; on D(2) dopamine receptor [3] it was 0.352 µM.
For the compound `CCCN(CCc1ccc(NC(=O)CCc2cn(CCCCCCNC(=O)COc3cncc(C#Cc4csc(C)n4)c3)nn2)cc1)C1CCc2c(O)cccc2C1` (stereo unspecified), in experiment [1], the concentration for half-maximal inhibition (IC50) was 1.6 µM. The inhibitory constant (Ki) was found to be 0.142 µM at D(2) dopamine receptor [2] and 0.295 µM on D(2) dopamine receptor [3]. The EC50 (usually the concentration at which the effect is half-maximal) on D(2) dopamine receptor [4] (read-out: EC50) is 0.0076 µM; in experiment [5] (read-out: EC50), 0.02 µM.
`COc1cc(CN2CCN(c3ccccc3OC)CC2)ccc1OCc1cn(CCCCCCCCN(C)CCCCCNC(=O)COc2cccc(C#Cc3csc(C)n3)c2)nn1`: in experiment [1], the 50% inhibitory concentration (IC50) came to 0.24 µM. For the same compound, the figures for the Ki at D(2) dopamine receptor [2] and at D(2) dopamine receptor [3] were 0.094 µM and 0.147 µM, respectively.
For `COc1cc(CN2CCN(c3ccccc3OC)CC2)ccc1OCc1cn(CCCCCCCCCCN(C)CCCCCNC(=O)COc2cccc(C#Cc3csc(C)n3)c2)nn1`, in experiment [1], the IC50 was 0.31 µM. For the same compound, the values for the Ki at D(2) dopamine receptor [2] and at D(2) dopamine receptor [3] were 0.252 µM and 0.398 µM, respectively.
Regarding `CCCN(CCc1ccc(NC(=O)CCc2cn(CCCCCCCCN(C)CCCCCNC(=O)COc3cncc(C#Cc4csc(C)n4)c3)nn2)cc1)C1CCc2c(O)cccc2C1` (stereo unspecified), the Ki in experiment [6] turned out to be 1.1 µM; in experiment [8] it was 2.3 µM; on D(2) dopamine receptor [2], 0.013 µM; on D(2) dopamine receptor [3], 0.05 µM. In addition, the half-maximal inhibitory concentration (IC50) in experiment [1] is 0.17 µM; in experiment [7], 0.62 µM. The values for the EC50 (on D(2) dopamine receptor [4] (read-out: EC50); in experiment [5] (read-out: EC50)) were 0.0033 µM and 0.0015 µM, respectively.
`C#CCCC(=O)Nc1ccc(CCN(CCC)C2CCc3c(O)cccc3C2)cc1` (stereo unspecified): the Ki on D(2) dopamine receptor [2] worked out at 0.019 µM; on D(2) dopamine receptor [3], 0.017 µM. Further, the EC50 on D(2) dopamine receptor [4] (read-out: EC50) is 0.003 µM; in experiment [5] (read-out: EC50) it was 0.0065 µM.
On to `COc1cc(CN2CCN(c3ccccc3OC)CC2)ccc1OCc1cn(CCCCCCCCCCN(C)CCCCCNC(=O)COc2cncc(C#Cc3csc(C)n3)c2)nn1`, for which the IC50 in experiment [1] is 0.45 µM. In addition, the inhibition constant Ki worked out at 0.115 µM at D(2) dopamine receptor [2] and 0.303 µM on D(2) dopamine receptor [3].
Turning to `Cc1nc(C#Cc2cncc(OCC(=O)NCCCCCN(C)CCCCCCCCN=[N+]=[N-])c2)cs1`, the Ki in experiment [6] was found to be 5.7 µM; in experiment [8] it was 5.8 µM. Besides, the half-maximal inhibitory concentration (IC50) was found to be 2.6 µM in experiment [1] and 4.5 µM in experiment [7].
For `CCCN(CCc1ccc(NC(=O)CCc2cn(CCCCCCCCCCN(C)CCCCCNC(=O)COc3cncc(C#Cc4csc(C)n4)c3)nn2)cc1)C1CCc2c(O)cccc2C1` (stereo unspecified), the half-maximal inhibitory concentration (IC50) in experiment [1] came out at 0.32 µM. In addition, the results for the inhibition constant (Ki) on D(2) dopamine receptor [2] and at D(2) dopamine receptor [3] were 0.171 µM and 0.079 µM, respectively. For the same compound, the figures for the EC50 (on D(2) dopamine receptor [4] (read-out: EC50); in experiment [5] (read-out: EC50)) were 0.0055 µM and 0.032 µM, respectively.
For the compound `COc1cc(CN2CCN(c3ccccc3OC)CC2)ccc1OCc1cn(CCCCCCCCN(C)CCCCCNC(=O)COc2cncc(C#Cc3csc(C)n3)c2)nn1`, the inhibition constant (Ki) in experiment [6] came out at 1.3 µM; in experiment [8], 1 µM; at D(2) dopamine receptor [2], 0.045 µM; at D(2) dopamine receptor [3], 0.132 µM. Moreover, the figures for the 50% inhibitory concentration (IC50) in experiment [1] and in experiment [7] were 0.11 µM and 1.8 µM, respectively.
As for `COc1cc(CN2CCN(c3ccccc3OC)CC2)ccc1OCc1cn(CCOCCOCCOCCNC(=O)COc2cccc(C#Cc3csc(C)n3)c2)nn1`, the 50% inhibitory concentration (IC50) in experiment [1] was determined as 1.2 µM. For the same compound, the inhibition constant Ki at D(2) dopamine receptor [2] came to 0.251 µM; at D(2) dopamine receptor [3] it was 0.438 µM.
Regarding `C#CCOc1ccc(CN2CCN(c3ccccc3OC)CC2)cc1OC`, the inhibition constant (Ki) at D(2) dopamine receptor [2] was found to be 0.069 µM; at D(2) dopamine receptor [3], 0.077 µM. The EC50 entry (on D(2) dopamine receptor [4]; in experiment [5]) was “Not Active” throughout.

Source of the values: ChEMBL document CHEMBL4229559, “Synthesis toward Bivalent Ligands for the Dopamine D2 and Metabotropic Glutamate 5 Receptors” (J Med Chem, 2018).
